MrgX1 antagonist: antagonists of human MrgX1 receptor; MRGX1-HEK293 calcium flux, Fluo-4, BAM8-22 antagonism; hits give low values; B-score at 10 µM; actives 1.3% (n = 310,000);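 active means calcium-response B-score plate-corrected more than 3 library SD below zero, starting fluorescence within 5 deviations, no agonist response on first addition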;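 further: peak minus trough fluorescence over baseline after final BAM8-22 challenge near maximal dose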
Target sequence (Q96LB2 whole entry, looked up): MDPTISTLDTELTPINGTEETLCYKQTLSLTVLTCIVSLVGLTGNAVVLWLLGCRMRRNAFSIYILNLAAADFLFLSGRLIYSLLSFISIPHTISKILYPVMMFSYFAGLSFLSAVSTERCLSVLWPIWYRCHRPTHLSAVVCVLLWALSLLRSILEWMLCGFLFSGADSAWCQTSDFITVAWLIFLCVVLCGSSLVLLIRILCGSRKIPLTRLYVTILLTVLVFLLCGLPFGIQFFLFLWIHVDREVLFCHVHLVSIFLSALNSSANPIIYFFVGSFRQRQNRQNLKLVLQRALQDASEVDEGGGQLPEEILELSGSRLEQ
MrgX1 allo act: allosterically activates human MrgX1 receptor signaling. MrgX1-HEK293, Fluo-4 calcium flux, FDSS; hits give high values. B-score at 10 µM. actives 0.63% (n = 310,000);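 active means plate-corrected calcium response at least 3 library SD above typical, normal starting fluorescence, not activating the receptor alone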;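 further: compound read alongside a low EC10 to EC30 dose of BAM8-22 agonist; peak minus trough fluorescence over baseline measured at the second addition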
RGS4 inh: human RGS4 inhibition; B-score at 10 µM; actives 0.45% (n = 310,000); P49798; HEK293 M3R/RGS4 inducible, Fluo-4 calcium flux; hits give high values; triggered by carbachol at its EC20;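 active means B-score, a plate-corrected calcium signal, over three deviations above library mean, with baseline fluorescence within five deviations of library mean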;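 further: RGS4 expression induced by doxycycline in cells with stable M3 receptor; B-score is computed from the integrated fluorescence ratio over baseline after carbachol; higher B-score means a larger calcium signal and so more RGS4 inhibition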
Target sequence (P49798 whole entry, looked up): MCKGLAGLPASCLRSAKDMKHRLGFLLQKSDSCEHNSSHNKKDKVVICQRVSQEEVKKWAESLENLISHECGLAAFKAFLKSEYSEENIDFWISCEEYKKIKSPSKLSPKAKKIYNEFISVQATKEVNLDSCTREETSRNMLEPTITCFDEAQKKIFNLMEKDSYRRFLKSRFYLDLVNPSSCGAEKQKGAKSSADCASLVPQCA
RGS4 pot: RGS4 potentiation or activation | HEK293 M3R/inducible RGS4, carbachol calcium flux Fluo4; hits give low values | B-score at 10 µM | actives 0.92% (n = 310,000) | AID 463111;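 active means B-score of the integrated calcium signal more than 4 SD below the library mean, with starting fluorescence not abnormally high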;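 further: negative B-score means reduced calcium response which marks RGS4 activation or potentiation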
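Material: M3R-expressing HEK293 line, RGS4 induced by doxycycline | Schedule: Overnight RGS4 induction, 30 min dye load 37 °C, 20 min compound RT | Measured by: Fluo4 fluorescence kinetic imaging of calcium | Read-out: Integrated calcium ratio converted to B score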
MrgX1 ag: activates human MrgX1 receptor signaling | actives 0.44% (n = 310,000) | Q96LB2 | B-score at 10 µM | MrgX1-HEK293 cells, Fluo-4 calcium fluorescence, agonist mode; hits give high values;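 active means calcium response B-score plate-corrected fluorescence ratio at least 3 library SD, with starting fluorescence B-score inside 5 SD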
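Material: MrgX1-expressing HEK293 cells / Dosing: compound as first of three additions / Incubation: overnight seeding, then 1 h dark dye loading / Signal: Fluo-4 NW calcium fluorescence / Evaluation: B-scored fluorescence response ratio / Benchmarks: positive and negative control wells on each plate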
An asterisk follows results filed as active; i = inactive; · = not tested or not shown. The list is not random: actives were taken first. Their share in the collection is about 3.5%.

SMILES | MrgX1 antagonist | MrgX1 allo act | RGS4 inh | RGS4 pot | MrgX1 ag
Cc1ccc(-c2cc(C(=O)Nc3ccncc3)c3ccccc3n2)cc1 | -7.6* | i | i | i | i
COc1ccc(CCNC(=O)C23CN(Cc4ccccc4)CC2C(c2cccc([N+](=O)[O-])c2)=NO3)cc1 (stereo not given) | -8.3* | i | i | i | i
COc1ccc(S(=O)(=O)N2CCN(c3nc(C)cc(C)n3)CC2)cc1 | i | i | i | i | i
CC(=O)N/C(=C\c1ccc(Cl)cc1)C(=O)O | i | i | i | i | i
O=C1c2ccccc2NC(c2cccc([N+](=O)[O-])c2)N1CCc1ccccc1 (stereo not given) | i | 15* | i | i | i
COc1ccc(NC(=S)NNS(=O)(=O)c2ccc3ccccc3c2)c(OC)c1 | i | i | i | i | i
CCN(CC)S(=O)(=O)c1ccc(OC(C)C)c(NC(=O)c2c3c(nc4ccccc24)CCN(Cc2ccccc2)C3)c1 | -5* | i | i | i | i
Cc1nc(N2CCCCC2)c2c(C)c(C(=O)Nc3ccc4c(c3)OCCO4)sc2n1 | i | i | i | -7* | i
Cc1cc(=O)[nH]c(SCC(=O)Nc2cc(S(=O)(=O)N(C)C)ccc2Cl)n1 | i | i | i | i | i
CO/N=C/C(c1ncc(C(F)(F)F)cc1Cl)S(=O)(=O)c1ccccc1 (stereo not given) | -8.2* | i | i | i | i
CC(C)Cc1ccc(C(C)C(N)=Nc2ccc(O)cc2)cc1 (stereo not given) | i | 10* | i | i | i
O=C(CNC(=S)NC(=O)c1ccccc1)c1ccccc1 | i | i | i | i | i
COc1cc(/C=C2\SC(=S)N(NC(=O)c3cccnc3)C2=O)ccc1O | -6.7* | i | i | i | i
O=C(Nc1nnc(CSCc2ccc(Cl)cc2)s1)c1cccc([N+](=O)[O-])c1 | -9.5* | i | i | i | i
CCCc1cc(=O)oc2cc(C)cc(OC(C)C(=O)NCc3ccncc3)c12 (stereo not given) | i | i | i | i | i
COC(=O)C(Cc1ccccc1)N1CCS(=O)(=O)CC1 (stereo not given) | i | i | i | i | i
Cc1ccc(N(CCC#N)C(=O)COC(=O)C2CCN(c3ccc(C(F)(F)F)cn3)CC2)cc1 | i | i | i | i | i
CCOc1cc2[nH]c(=S)n(C(C)C)c(=O)c2cc1OCC | i | i | i | i | i
CCN1CCN(S(=O)(=O)c2ccc(Cl)c(C(=O)NC(C)c3ccccc3Cl)c2)CC1 (stereo not given) | -5.4* | i | i | i | i
Cc1ccc(Nc2nc(N)nc(CN3CCN(C)CC3)n2)cc1 | i | i | i | -7.2* | i
O=[N+]([O-])c1ccccc1S(=O)(=O)N1CCN(C2CCN(Cc3ccccc3)CC2)CC1 | i | i | i | -7.3* | i
CCN(CC)C(=O)c1sc2nc(-c3cccs3)cc(-c3cccs3)c2c1N | -7.2* | i | i | i | i
Cc1ccc(OCC(O)Cn2c3ccccc3c3ccccc32)cc1 (stereo not given) | i | i | i | i | i
CCC1=NN2C(=N)/C(=C\c3cccn3-c3ccc(Cl)cc3)C(=O)N=C2S1 | i | 8.1* | i | i | i
Cc1nc(SC(C)C(=O)NCC2CCCO2)c2cc(-c3ccccc3)sc2n1 (stereo not given) | i | i | i | i | i
SMILES | MrgX1 antagonist | MrgX1 allo act | RGS4 inh | RGS4 pot | MrgX1 ag
Cc1ccc(C)c(S(=O)(=O)N2CCCC2CNC(=O)C(=O)NCCc2ccco2)c1 (stereo not given) | i | i | i | i | i
COc1cc(N2CCCC2)c(OC)cc1/C=C(/C#N)c1ccc(Br)cc1 | -4.6* | i | i | i | i
O=C(NC1CCCCCC1)c1cc(S(=O)(=O)N2CCOCC2)ccc1F | i | i | i | i | i
CC[C@H](C)[C@@H]1NC(=O)c2cc([N+](=O)[O-])cc(I)c2SC[C@@H](C(N)=O)NC(=O)[C@H](CCCCN)NC1=O | -6.6* | i | · | · | i
O=C(NC1CCCC1)c1nc2c(nnn2Cc2ccccc2Cl)c(=O)[nH]1 | i | i | i | i | i
Cc1ccccc1C(=O)N1CCC(n2nccc2NC(=O)CCOc2ccccc2)CC1 | i | i | i | i | i
COC(=O)CC1=C(C(=O)OC)C(c2cccc(OCC(N)=O)c2)C(C#N)=C(N)O1 (stereo not given) | i | i | i | i | 34*
CCCOP(=O)(c1ccc(N(C)C)cc1)C(Nc1ccccc1)c1ccc(N(C)C)cc1 (stereo not given) | i | i | i | i | i
Cc1nn(Cc2ccc(C(=O)NN)o2)c(C)c1Cl | i | i | i | i | i
Nc1c2c(nc3ccc(Br)cc13)N(c1ccccc1)CC2 | i | i | · | · | i
Cc1ccc2oc(-c3cccc(NC(=S)NC(=O)/C=C/c4ccco4)c3)nc2c1 | i | i | i | -7.1* | i
COc1ccc(C2NC(=O)NC(c3ccccc3)=C2c2nc3ccccc3s2)cc1 (stereo not given) | i | i | i | i | i
COc1ccc(CCNc2nc(-c3cccnc3)nc3ccccc23)cc1OC | i | i | i | i | i
CC(=O)c1ccccc1Oc1cc(NN2CCCCC2)c([N+](=O)[O-])cc1[N+](=O)[O-] | i | i | i | -8.3* | i
Cc1cc(/C=C2\SC(=S)NC2=O)c(C)n1-c1ccc(O)cc1 | i | i | i | i | 43*
COc1cc(NC(=O)COC(=O)CO/N=C(\C)c2ccc3c(c2)OCO3)cc(OC)c1OC | i | i | i | i | i
Cn1cc(Br)c(C(=O)Nc2ncc(Br)s2)n1 | i | i | i | i | i
CCOC(=O)CSc1nnc(CNC(=O)c2cccc(C)c2)n1C | i | i | i | i | i
COCCCn1c(SCC(=O)N2CC(=O)Nc3ccccc32)nnc1-c1ccoc1C | i | i | i | i | i
CC(/C=N/NC(=O)CCn1nnc2ccccc21)=C\c1ccccc1 | -7.7* | i | i | i | i
C=CCOC(=O)C1=C(C)NC(SCC(N)=O)=C(C#N)C1c1ccc(C)cc1 (stereo not given) | i | i | i | i | i
O=C(Nc1ccccc1F)c1ccc(CSc2ccccc2)o1 | i | i | i | i | i
CC(=O)c1cccc(Oc2cc(NN3CCCCC3)c([N+](=O)[O-])cc2[N+](=O)[O-])c1 | i | i | i | -7.3* | i
COc1ccc(-c2nn(-c3ccccc3)cc2/C=N/NC(=O)c2ccc(Br)o2)cc1 | i | i | i | -8.1* | i
